Here are results for seven compounds from ChEMBL document CHEMBL2390841, “1,1-Difluoroethyl-substituted triazolothienopyrimidines as inhibitors of a human urea transport protein (UT-B): new analogs and binding model” (Bioorg Med Chem Lett, 2013).

For one series, the system named is Liver microsomes. Put plainly: Metabolic stability in rat liver microsomes assessed as parent compound remaining after 30 mins. The format is ADME, Microsome. To be noted: 0.5 h. The method, boiled down:
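Compounds are incubated 30 min with rat liver microsomes plus NADPH, then organic-extracted and analysed by LCMS. Value is percent parent remaining.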

The target in a further series is T1, Urea transporter 1 (Mus musculus, UniProt Q8VHL0).
T1 sequence (Q8VHL0 whole entry): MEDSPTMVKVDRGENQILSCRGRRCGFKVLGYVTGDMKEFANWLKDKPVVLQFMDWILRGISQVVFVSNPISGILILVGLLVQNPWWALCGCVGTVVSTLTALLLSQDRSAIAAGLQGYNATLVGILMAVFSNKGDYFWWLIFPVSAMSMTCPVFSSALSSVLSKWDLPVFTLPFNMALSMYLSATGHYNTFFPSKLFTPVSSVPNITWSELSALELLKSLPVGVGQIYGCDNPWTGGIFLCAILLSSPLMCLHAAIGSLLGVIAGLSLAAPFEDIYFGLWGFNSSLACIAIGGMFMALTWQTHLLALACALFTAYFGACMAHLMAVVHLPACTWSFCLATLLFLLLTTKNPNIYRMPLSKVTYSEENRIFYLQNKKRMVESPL
Put plainly: Inhibition of UT-B in mouse acetamide-loaded erythrocyte assessed as increase of hypotonic lysis. In short, it runs like this:
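Erythrocytes preloaded with acetamide are diluted into isosmolar PBS. Hypotonic lysis is read as near-infrared light absorbance; blocking UT-B-mediated acetamide efflux increases lysis. IC50 comes from a fit to a single-site saturation model.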

A word on the IC50: it is the concentration needed to halve the response being measured. As to `CC(F)(F)c1ccc(S(=O)(=O)c2nnn3c2nc(NCc2ccccc2)c2sccc23)cc1`, the Stability with Liver microsomes is recorded as 79%. In addition, at Urea transporter 1, the half-inhibitory concentration (IC50) was greater than 0.8 µM.
Regarding `CCc1ccc(S(=O)(=O)c2nnn3c2nc(NCc2cccs2)c2sccc23)cc1`, the Stability in the series on Liver microsomes was less than 5%.
Take `CC(F)(F)c1ccc(S(=O)(=O)c2nnn3c2nc(NCC2CCC2)c2sccc23)cc1`: in the series with Liver microsomes, the Stability turned out to be 24%. For the same compound, on Urea transporter 1, the IC50 was greater than 0.8 µM.
For `CC(F)(F)c1ccc(S(=O)(=O)c2nnn3c2nc(NCc2ccsc2)c2sccc23)cc1`, in that order: 47% and 0.043 µM.
For `CC(F)(F)c1ccc(S(=O)(=O)c2nnn3c2nc(NCc2ccco2)c2sccc23)cc1`, in that order: 14% and 0.353 µM.
For `Cc1csc(CNc2nc3c(S(=O)(=O)c4ccc(C(C)(F)F)cc4)nnn3c3ccsc23)c1`, in that order: 22% and 0.038 µM.
For `CC(F)(F)c1ccc(S(=O)(=O)c2nnn3c2nc(NCC2CC2)c2sccc23)cc1`, the Stability in the series with Liver microsomes is listed as 75%. Moreover, the IC50 on Urea transporter 1 is greater than 0.8 µM.
